Measured values as given in ChEMBL document CHEMBL1154686, “Pyrazoline bearing benzimidazoles: search for anticancer agent” (2010).

Tests used:
Format in all cases: functional
[1] = system: HCC 2998; experiment: Growth inhibition of human HCC2998 cells after 48 hrs by SRB assay; details: HCC 2998, 48 h
Summary of the method: (§1)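 NCI-60 panel protocol with adherent lines. Cells were seeded at 5,000–40,000 cells/well, depending on doubling time, and pre-incubated 24 h at 37 °C, 5% CO₂. Time-zero plates were TCA-fixed at drug addition. Drugs were dissolved in DMSO and exposed for 48 h. Cells were fixed with cold TCA (final 10%) for 60 min at 4 °C, stained with 0.4% SRB in 1% acetic acid for 10 min, solubilized with 10 mM trizma base, and read at A515.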

[2] = system: Malme-3M; experiment: Growth inhibition of human MALME-3M cells after 48 hrs by SRB assay; summary of the method: as §1
[3] = system: SK-OV-3; experiment: Growth inhibition of human SKOV3 cells after 48 hrs by SRB assay; details: SK-OV-3, 48 h; summary of the method: as §1
[4] = system: ACHN; experiment: Growth inhibition of human ACHN cells after 48 hrs by SRB assay; summary of the method: as §1
[5] = system: 786-0; experiment: Growth inhibition of human 786-0 cells after 48 hrs by SRB assay; details: 786-0, 48 h; summary of the method: as §1
[6] = system: HOP-62; experiment: Growth inhibition of human HOP62 cells after 48 hrs by SRB assay; details: HOP-62, 48 h; summary of the method: as §1
[7] = system: IGROV-1; experiment: Growth inhibition of human IGROV1 cells after 48 hrs by SRB assay; details: IGROV-1, 48 h; summary of the method: as §1
[8] = system: NCI-H322M; experiment: Growth inhibition of human NCI-H322M cells after 48 hrs by SRB assay; summary of the method: as §1
[9] = system: NCI/ADR-RES; experiment: Growth inhibition of human NCI/ADR-RES cells after 48 hrs by SRB assay; summary of the method: as §1
[10] = system: NCI-H23; experiment: Growth inhibition of human NCI-H23 cells after 48 hrs by SRB assay; details: NCI-H23, 48 h; summary of the method: as §1
[11] = system: UACC-257; experiment: Growth inhibition of human UACC257 cells after 48 hrs by SRB assay; details: UACC-257, 48 h
Summary of the method: (§2)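 NCI 60-cell panel, five-dose format: cells plated at 5,000–40,000/well by doubling time, preincubated 24 h at 37 °C, 5% CO2; time-zero plates TCA-fixed. Compound dissolved in DMSO, five concentrations (0.01, 0.1, 1, 10, 100 µM) plus control, 48 h. Cells fixed with cold TCA, stained with 0.4% SRB in 1% acetic acid, bound dye solubilized in 10 mM trizma base, absorbance at 515 nm. GI50 taken from [(Ti–Tz)/(C–Tz)]×100 = 50.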

[12] = system: OVCAR-3; experiment: Growth inhibition of human OVCAR-3 cells after 48 hrs by SRB assay; details: OVCAR-3, 48 h; summary of the method: as §1
[13] = system: NCI-H460; experiment: Growth inhibition of human NCI-H460 cells after 48 hrs by SRB assay; details: NCI-H460, 48 h; summary of the method: as §1
[14] = system: SK-MEL-5; experiment: Growth inhibition of human SK-MEL-5 cells after 48 hrs by SRB assay; details: SK-MEL-5, 48 h; summary of the method: as §1
[15] = system: OVCAR-4; experiment: Growth inhibition of human OVCAR4 cells after 48 hrs by SRB assay; details: OVCAR-4, 48 h; summary of the method: as §1
[16] = system: SF-295; experiment: Growth inhibition of human SF295 cells after 48 hrs by SRB assay; details: SF-295, 48 h; summary of the method: as §1
[17] = system: KM12; experiment: Growth inhibition of human KM12 cells after 48 hrs by SRB assay; details: KM12, 48 h; summary of the method: as §1
[18] = system: MDA-MB-435; experiment: Growth inhibition of human MDA-MB-435 cells after 48 hrs by SRB assay; details: MDA-MB-435, 48 h; summary of the method: as §1
[19] = system: EKVX; experiment: Growth inhibition of human EKVX cells after 48 hrs by SRB assay; summary of the method: as §1
[20] = system: SNB-75; experiment: Growth inhibition of human SNB75 cells after 48 hrs by SRB assay; details: SNB-75, 48 h; summary of the method: as §1
[21] = system: HOP-92; experiment: Growth inhibition of human HOP92 cells after 48 hrs by SRB assay; details: HOP-92, 48 h; summary of the method: as §1
[22] = system: SW-620; experiment: Growth inhibition of human SW620 cells after 48 hrs by SRB assay; details: SW-620, 48 h; summary of the method: as §2
[23] = system: SF-268; experiment: Growth inhibition of human SF268 cells after 48 hrs by SRB assay; details: SF-268, 48 h; summary of the method: as §1
[24] = system: CCRF-CEM; experiment: Growth inhibition of human CCRF-CEM cells after 48 hrs by SRB assay
Summary of the method: (§3)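 Suspension leukemia lines were run in the NCI-60 SRB format. Cells were plated at 5,000–40,000 cells/well and pre-incubated 24 h at 37 °C, 5% CO₂, with time-zero plates fixed at drug addition. Drug exposure in DMSO-derived dilutions lasted 48 h. Settled cells were fixed with 80% TCA (final 16%), stained with 0.4% SRB, solubilized in 10 mM trizma base, and read at 515 nm. Percent growth was taken relative to the time-zero and control readings.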

[25] = system: MOLT-4; experiment: Growth inhibition of human MOLT4 cells after 48 hrs by SRB assay; details: MOLT-4, 48 h; summary of the method: as §3
[26] = system: RXF 393; experiment: Growth inhibition of human […] cells after 48 hrs by SRB assay; details: RXF 393, 48 h; summary of the method: as §1
[27] = read-out: LC50 (the source's name)

`COc1ccc(C2CC(c3nc4ccccc4[nH]3)=NN2c2ccccc2)cc1OC` (stereo not drawn) was tested. Which GI50 [1] did it give?
Its GI50 is 12.4 µM.

What about the TGI [1] of the same molecule?
The TGI was 26.1 µM.

And the CC50 [1, 27]?
Its CC50 is 55 µM.

And the GI50 [2]?
The GI50 was 7.47 µM.

What about the TGI [2] of the same molecule?
Its TGI is 92.7 µM.

What about the CC50 [2, 27] of the same molecule?
Its CC50 is greater than 100 µM.

And the GI50 [3]?
Its GI50 is 33.1 µM.

What about the TGI [3] of the same molecule?
Its TGI is greater than 100 µM.

And the CC50 [3, 27]?
Its CC50 is greater than 100 µM.

And the GI50 [4]?
The GI50 was 14 µM.

What about the TGI [4] of the same molecule?
The TGI was greater than 100 µM.

And the CC50 [4, 27]?
Its CC50 is greater than 100 µM.

What about the GI50 [5] of the same molecule?
Its GI50 is 24.2 µM.

And the TGI [5]?
Its TGI is greater than 100 µM.

What about the CC50 [5, 27] of the same molecule?
Its CC50 is greater than 100 µM.

What about the GI50 [6] of the same molecule?
Its GI50 is 19.9 µM.

What about the TGI [6] of the same molecule?
The TGI was greater than 100 µM.

And the CC50 [6, 27]?
Its CC50 is greater than 100 µM.

What about the GI50 [7] of the same molecule?
Its GI50 is 0.92 µM.

And the TGI [7]?
Its TGI is 19.1 µM.

And the CC50 [7, 27]?
Its CC50 is greater than 100 µM.

What about the GI50 [8] of the same molecule?
Its GI50 is 21.3 µM.

And the TGI [8]?
Its TGI is greater than 100 µM.

And the CC50 [8, 27]?
Its CC50 is greater than 100 µM.

What about the GI50 [9] of the same molecule?
The GI50 was 19 µM.

And the TGI [9]?
Its TGI is 94.5 µM.

And the CC50 [9, 27]?
The CC50 was greater than 100 µM.

What about the GI50 [10] of the same molecule?
The GI50 was 16 µM.

And the TGI [10]?
The TGI was greater than 100 µM.

What about the CC50 [10, 27] of the same molecule?
Its CC50 is greater than 100 µM.

And the GI50 [11]?
Its GI50 is 77.1 µM.

What about the TGI [11] of the same molecule?
Its TGI is greater than 100 µM.

What about the CC50 [11, 27] of the same molecule?
The CC50 was greater than 100 µM.

What about the GI50 [12] of the same molecule?
The GI50 was 4.17 µM.

What about the TGI [12] of the same molecule?
Its TGI is 18.9 µM.

And the CC50 [12, 27]?
Its CC50 is 62.2 µM.

And the GI50 [13]?
The GI50 was 13.6 µM.

And the TGI [13]?
Its TGI is 40 µM.

And the CC50 [13, 27]?
Its CC50 is greater than 100 µM.

And the GI50 [14]?
The GI50 was 2.62 µM.

And the TGI [14]?
The TGI was 15.1 µM.

And the CC50 [14, 27]?
Its CC50 is 67.6 µM.

What about the GI50 [15] of the same molecule?
The GI50 was 9.31 µM.

And the TGI [15]?
Its TGI is greater than 100 µM.

What about the CC50 [15, 27] of the same molecule?
Its CC50 is greater than 100 µM.

What about the GI50 [16] of the same molecule?
The GI50 was 5.98 µM.

What about the TGI [16] of the same molecule?
The TGI was 51.4 µM.

What about the CC50 [16, 27] of the same molecule?
The CC50 was greater than 100 µM.

What about the GI50 [17] of the same molecule?
The GI50 was 5.14 µM.

What about the TGI [17] of the same molecule?
Its TGI is 19.5 µM.

And the CC50 [17, 27]?
The CC50 was 52.2 µM.

What about the GI50 [18] of the same molecule?
Its GI50 is 4.15 µM.

What about the TGI [18] of the same molecule?
Its TGI is greater than 100 µM.

And the CC50 [18, 27]?
Its CC50 is greater than 100 µM.

What about the GI50 [19] of the same molecule?
The GI50 was 9.83 µM.

What about the TGI [19] of the same molecule?
Its TGI is greater than 100 µM.

What about the CC50 [19, 27] of the same molecule?
The CC50 was greater than 100 µM.

And the GI50 [20]?
The GI50 was 11 µM.

What about the TGI [20] of the same molecule?
The TGI was 47.4 µM.

And the CC50 [20, 27]?
The CC50 was greater than 100 µM.

What about the GI50 [21] of the same molecule?
The GI50 was 3.89 µM.

What about the TGI [21] of the same molecule?
The TGI was greater than 100 µM.

What about the CC50 [21, 27] of the same molecule?
Its CC50 is greater than 100 µM.

And the GI50 [22]?
The GI50 was 6.45 µM.

What about the TGI [22] of the same molecule?
The TGI was 23.3 µM.

And the CC50 [22, 27]?
Its CC50 is 65.7 µM.

What about the GI50 [23] of the same molecule?
Its GI50 is 21.3 µM.

What about the TGI [23] of the same molecule?
Its TGI is greater than 100 µM.

What about the CC50 [23, 27] of the same molecule?
Its CC50 is greater than 100 µM.

What about the GI50 [24] of the same molecule?
The GI50 was 2.23 µM.

And the TGI [24]?
Its TGI is 6.82 µM.

And the CC50 [24, 27]?
The CC50 was 88.7 µM.

What about the GI50 [25] of the same molecule?
Its GI50 is 17.9 µM.

And the TGI [25]?
The TGI was greater than 100 µM.

What about the CC50 [25, 27] of the same molecule?
Its CC50 is greater than 100 µM.

What about the GI50 [26] of the same molecule?
The GI50 was 13.4 µM.

And the TGI [26]?
Its TGI is 36.1 µM.

And the CC50 [26, 27]?
The CC50 was 97 µM.
